Experimental findings from ChEMBL document CHEMBL3351584, “Binding mode and potency of N-indolyloxopyridinyl-4-aminopropanyl-based inhibitors targeting Trypanosoma cruzi CYP51” (J Med Chem, 2014) are described below.

Common to all, as to format: ADME, organism-based
Series [1] in a line: Cmax in Swiss Webster mouse at 25 mg/kg, po administered as single dose by LC-MS/MS method. Set-up: dose 25 mg/kg, route oral. The conditions noted are these: in vivo. The procedure, abridged: (§1)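 Eight-week-old female Swiss Webster mice (n = 3 per compound) given one oral gavage dose of 25 mg/kg, formulated at 5 mg/mL in 20% Kolliphor/80% water. Plasma sampled at about 0.25, 0.5, 1, 2, 4, 6, 8, 12 and 24 h, precipitated with 5× v/v acetonitrile, filtered 0.2 μm and quantified by LC–MS/MS. Parameters calculated from plasma concentration–time curves, averaged over three mice.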

Series [2] can be described thus: AUClast in Swiss Webster mouse at 25 mg/kg, po administered as single dose by LC-MS/MS method. Details: dose 25 mg/kg, route oral, time 0 - last. Particulars: plasma. The procedure, abridged: as §1
A further series relates to Mus musculus. As to the kind of experiment: Volume of distribution in Swiss Webster mouse at 25 mg/kg, po administered as single dose by LC-MS/MS method. Details: dose 25 mg/kg, route oral. The conditions noted are these: in vivo. The procedure, abridged: as §1
The nature of series [3]: Tmax in Swiss Webster mouse at 25 mg/kg, po administered as single dose by LC-MS/MS method. The conditions noted are these: in vivo. Details: dose 25 mg/kg, route oral. The procedure, abridged: as §1
The species entered for a further series is Homo sapiens. The series can be described thus: Volume of distribution in human. Particulars: in vivo.

Consider `Cc1ccc(Cl)cc1N1CCN(c2ccc(C(=O)N[C@H](Cc3c[nH]c4ccccc34)C(=O)Nc3ccncc3)c(F)c2)CC1`, for which the highest concentration (Cmax) in series [1] was 1800 nM. Moreover, the AUC(0-t) in series [2] came to 19 µM·h. The Vd with Mus musculus stood at 3.44 L/kg. Also, in series [3], the time to peak (Tmax) was determined as 3.33 h.
`O=C(N[C@H](Cc1c[nH]c2ccccc12)C(=O)Nc1ccncc1)c1ccc(N2CCN(c3cc(Cl)cc(Cl)c3)CC2)cc1F`: the concentration in series [1] peaked (Cmax) at 1850 nM. This compound also registered an AUC(0-t) in series [2] of 22.5 µM·h. The compound further showed a Vd in the series on Mus musculus of 3.97 L/kg. Also, in series [3], the Tmax amounted to 4.67 h.
In the series listed under Homo sapiens, `CC[C@@H]([C@H](C)O)n1ncn(-c2ccc(N3CCN(c4ccc(OC[C@@H]5CO[C@@](Cn6cncn6)(c6ccc(F)cc6F)C5)cc4)CC3)cc2)c1=O` [POSACONAZOLE] gave a Vd of 5 L/kg.

Broadly, the Cmax is the highest concentration seen after dosing. Usually AUC(0-t) stands for the area under the concentration-time curve up to a stated or last time point. Low values mean low exposure, high ones high exposure. For orientation: Tmax means the time at which the peak concentration occurs.
